Laboratory results as given in ChEMBL document CHEMBL4765345, “Design, synthesis, and biological evaluation of dual targeting inhibitors of histone deacetylase 6/8 and bromodomain BRPF1” (Eur J Med Chem, 2020).

Columns and labels:
[1] = molecular target: T1, Histone deacetylase 1 (Homo sapiens, UniProt Q13547); assay: Inhibition of recombinant human HDAC1 at 1 uM using Z-(Ac)Lys-AMC as substrate after 90 mins by fluorescence based micro plate assay
Method in brief: (§1)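 Recombinant human HDAC1 or HDAC6 incubated 90 min at 37 °C with 10.5 μM ZMAL (Z-(Ac)Lys-AMC) and increasing inhibitor concentrations, using a homogeneous fluorescence assay. Fluorescence read at Ex 390/Em 460 nm.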

[2] = molecular target: T1, Histone deacetylase 1; assay: Inhibition of recombinant human HDAC1 at 10 uM using Z-(Ac)Lys-AMC as substrate after 90 mins by fluorescence based micro plate assay; method in brief: as §1
[3] = molecular target: T2, Protein deacetylase HDAC6 (Homo sapiens) (UniProt Q9UBN7); assay: Inhibition of recombinant human HDAC6 at 1 uM using Z-(Ac)Lys-AMC as substrate after 90 mins by fluorescence based micro plate assay; method in brief: as §1
T2 sequence (whole entry): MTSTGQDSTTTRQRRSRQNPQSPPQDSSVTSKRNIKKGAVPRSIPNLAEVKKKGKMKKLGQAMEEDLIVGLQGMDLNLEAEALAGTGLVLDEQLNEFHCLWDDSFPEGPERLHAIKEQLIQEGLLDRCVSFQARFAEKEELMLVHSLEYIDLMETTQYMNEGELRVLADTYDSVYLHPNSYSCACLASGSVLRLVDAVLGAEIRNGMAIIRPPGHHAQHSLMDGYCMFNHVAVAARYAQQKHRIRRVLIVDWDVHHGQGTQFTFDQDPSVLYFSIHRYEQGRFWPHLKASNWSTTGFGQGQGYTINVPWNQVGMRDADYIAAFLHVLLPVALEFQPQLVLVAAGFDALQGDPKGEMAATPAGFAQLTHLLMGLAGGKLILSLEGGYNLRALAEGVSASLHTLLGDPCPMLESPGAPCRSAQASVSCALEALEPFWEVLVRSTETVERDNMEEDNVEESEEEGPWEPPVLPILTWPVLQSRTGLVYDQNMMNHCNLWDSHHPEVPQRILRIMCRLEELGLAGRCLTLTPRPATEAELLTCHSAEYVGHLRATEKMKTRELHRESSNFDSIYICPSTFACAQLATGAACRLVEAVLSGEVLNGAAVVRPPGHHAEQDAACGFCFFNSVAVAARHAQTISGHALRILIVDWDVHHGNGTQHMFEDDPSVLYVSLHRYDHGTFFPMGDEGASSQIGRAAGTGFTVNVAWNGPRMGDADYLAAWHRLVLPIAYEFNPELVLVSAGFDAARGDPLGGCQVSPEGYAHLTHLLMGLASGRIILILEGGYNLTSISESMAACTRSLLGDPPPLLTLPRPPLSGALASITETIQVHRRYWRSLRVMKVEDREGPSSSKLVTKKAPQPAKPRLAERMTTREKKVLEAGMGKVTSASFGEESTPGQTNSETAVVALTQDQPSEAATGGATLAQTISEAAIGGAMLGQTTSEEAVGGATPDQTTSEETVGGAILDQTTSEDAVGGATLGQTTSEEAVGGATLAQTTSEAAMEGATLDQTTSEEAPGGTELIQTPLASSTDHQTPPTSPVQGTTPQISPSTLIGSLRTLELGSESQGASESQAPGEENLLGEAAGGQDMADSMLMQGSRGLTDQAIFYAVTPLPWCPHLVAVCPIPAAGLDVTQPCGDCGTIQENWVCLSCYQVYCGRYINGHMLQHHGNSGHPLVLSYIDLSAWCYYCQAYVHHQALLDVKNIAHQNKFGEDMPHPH

[4] = molecular target: T2, Protein deacetylase HDAC6 (Homo sapiens); assay: Inhibition of recombinant human HDAC6 at 10 uM using Z-(Ac)Lys-AMC as substrate after 90 mins by fluorescence based micro plate assay; method in brief: as §1
[5] = molecular target: T3, Histone deacetylase 8 (Homo sapiens, UniProt Q9BY41); assay: Inhibition of human recombinant HDAC8 using H2N-Arg-His-Lys(Ac)-Lys(Ac)-AMC as substrate after 90 mins by fluorescence based micro plate assay
T3 sequence (Q9BY41 whole entry): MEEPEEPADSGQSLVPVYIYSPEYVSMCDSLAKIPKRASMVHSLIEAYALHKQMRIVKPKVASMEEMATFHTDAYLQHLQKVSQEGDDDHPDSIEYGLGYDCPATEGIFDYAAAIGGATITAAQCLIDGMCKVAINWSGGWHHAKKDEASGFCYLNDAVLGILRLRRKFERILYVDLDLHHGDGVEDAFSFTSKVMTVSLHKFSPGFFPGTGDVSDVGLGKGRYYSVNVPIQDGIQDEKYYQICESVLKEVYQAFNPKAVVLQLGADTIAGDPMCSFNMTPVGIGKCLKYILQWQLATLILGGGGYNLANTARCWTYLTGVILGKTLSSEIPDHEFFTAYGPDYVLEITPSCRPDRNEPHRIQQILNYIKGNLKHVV

[6] = system: HEK293; assay: Cytotoxicity against human HEK293 assessed as reduction in cell viability incubated for 24 hrs by AlamarBlue assay; type: cell-based; conditions: hek293, 24 h
Method in brief: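 HEK293 cells were grown at 37 °C under 5% CO2 in DMEM with 10% FCS and 5 mM glutamine and seeded at 1.5 x 10³ cells per well. Compound at 50 μM was added at once. After 24 h AlamarBlue was added for another 21 h, and fluorescence was read at Ex 560/Em 590 nm. Triplicates over three independent experiments.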

[7] = system: THP-1; assay: Antiproliferative activity against human THP-1 assessed as reduction in cell growth at 20 uM by CellTiter-non radioactive cell proliferation assay; type: functional
[8] = system: THP-1; assay: Antiproliferative activity against human THP-1 assessed as reduction in cell growth at 4 uM by CellTiter-non radioactive cell proliferation assay; type: functional
[9] = system: HL-60; assay: Antiproliferative activity against human HL60 assessed as reduction in cell growth at 100 uM by CellTiter-non radioactive cell proliferation assay; type: functional
[10] = system: HL-60; assay: Antiproliferative activity against human HL60 assessed as reduction in cell growth at 20 uM by CellTiter-non radioactive cell proliferation assay; type: functional
[11] = system: HL-60; assay: Antiproliferative activity against human HL60 assessed as reduction in cell growth at 4 uM by CellTiter-non radioactive cell proliferation assay; type: functional
Method in brief: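 HL60 cells plated at 5000 per well and given inhibitor or DMSO vehicle immediately. Compounds diluted from 200x DMSO stocks; three replicates per concentration. Growth read by CellTiter 96 Aqueous (MTS) assay. GI50 is the concentration cutting metabolically active cells by 50% versus DMSO control, taken from absorbance against log concentration.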

T1 sequence (Q13547 whole entry): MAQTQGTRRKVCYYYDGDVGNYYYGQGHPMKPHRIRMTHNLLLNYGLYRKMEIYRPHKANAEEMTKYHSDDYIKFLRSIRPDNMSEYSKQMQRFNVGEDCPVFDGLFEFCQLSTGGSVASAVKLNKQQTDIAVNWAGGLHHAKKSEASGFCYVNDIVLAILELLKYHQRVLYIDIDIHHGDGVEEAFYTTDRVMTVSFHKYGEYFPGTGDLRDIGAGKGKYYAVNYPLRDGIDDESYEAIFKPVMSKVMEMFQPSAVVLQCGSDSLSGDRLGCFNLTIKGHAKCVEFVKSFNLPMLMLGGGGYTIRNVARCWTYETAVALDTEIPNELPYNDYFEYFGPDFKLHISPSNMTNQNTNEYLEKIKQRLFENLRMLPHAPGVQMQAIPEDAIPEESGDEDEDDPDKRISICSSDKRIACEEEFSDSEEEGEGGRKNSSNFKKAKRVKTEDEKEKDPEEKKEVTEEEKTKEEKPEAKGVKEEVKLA

Molecule `COc1ccc(C(=O)NO)cc1S(=O)(=O)Nc1ccc2c(c1)cc(C)c(=O)n2C` has an inhibition [1] of 6%, an inhibition [2] of 38% and an inhibition [3] of 21%. For the same molecule, the inhibition [4] was 64%, the IC50 [5] was 443 nM and the Activity [6] was “Non-Toxic”. The inhibition at 20 µM [7] was 32%, the inhibition at 4 µM [8] was 0% and the inhibition at 100 µM [9] was 39%. The inhibition at 20 µM [10] was 10% and the inhibition at 4 µM [11] was 25%.
